Published values pooled from the literature.
Each line is one published result; the experiments were not run side by side.
Target: Bone morphogenetic protein receptor type-2 (BMPR2, Homo sapiens, UniProt Q13873)
Sequence (Q13873 27-1038, as in one of the studies): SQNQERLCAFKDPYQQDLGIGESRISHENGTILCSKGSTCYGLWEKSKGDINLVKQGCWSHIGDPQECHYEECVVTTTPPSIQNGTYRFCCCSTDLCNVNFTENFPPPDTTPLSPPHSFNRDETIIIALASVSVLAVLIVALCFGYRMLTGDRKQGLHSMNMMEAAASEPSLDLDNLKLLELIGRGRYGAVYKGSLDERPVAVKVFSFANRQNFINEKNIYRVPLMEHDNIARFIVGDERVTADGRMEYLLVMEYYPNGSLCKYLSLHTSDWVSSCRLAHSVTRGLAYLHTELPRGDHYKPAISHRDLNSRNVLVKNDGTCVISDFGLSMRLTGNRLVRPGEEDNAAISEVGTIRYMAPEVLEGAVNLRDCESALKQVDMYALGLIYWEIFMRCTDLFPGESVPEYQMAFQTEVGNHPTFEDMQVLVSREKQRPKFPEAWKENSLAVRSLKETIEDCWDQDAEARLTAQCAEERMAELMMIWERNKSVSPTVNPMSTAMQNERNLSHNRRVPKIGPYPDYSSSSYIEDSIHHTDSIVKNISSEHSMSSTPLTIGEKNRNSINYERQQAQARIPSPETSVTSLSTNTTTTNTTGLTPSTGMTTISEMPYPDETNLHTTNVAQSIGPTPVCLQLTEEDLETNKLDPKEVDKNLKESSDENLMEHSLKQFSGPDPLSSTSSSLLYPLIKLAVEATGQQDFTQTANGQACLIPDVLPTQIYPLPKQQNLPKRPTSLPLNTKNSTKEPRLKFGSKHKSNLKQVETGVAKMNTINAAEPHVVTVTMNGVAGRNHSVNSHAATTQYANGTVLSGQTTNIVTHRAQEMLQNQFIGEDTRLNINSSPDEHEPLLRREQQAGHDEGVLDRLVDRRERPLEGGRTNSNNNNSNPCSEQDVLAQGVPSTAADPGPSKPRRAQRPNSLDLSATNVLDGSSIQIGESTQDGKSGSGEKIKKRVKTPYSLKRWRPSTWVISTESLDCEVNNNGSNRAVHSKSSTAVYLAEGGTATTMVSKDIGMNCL

SMILES | read-out | action | technique | tested at | quantity | value
Cn1cncc1C1=CN(c2ncnc3[nH]cnc23)CCS1 | enzyme activity | inhibitor | radiometric | 50 nM | inhibition | 21.3%
Cn1nc(C(F)(F)F)cc1-c1cnc(N2CCc3cc(S(=O)(=O)Nc4c(F)cc(Cl)cc4F)cc(N4CCCC4=O)c32)nc1 | cell-free assay |  | competition with immobilised ligand | 1 µM | remaining binding | 77%
CS(=O)(=O)Nc1cccc(-c2csc(NC(=O)CSc3nc4nccnc4c(=O)n3CCc3ccccc3)n2)c1 | enzyme activity | inhibitor |  | 10 µM | inhibition | 3%
COc1cc(Cl)c(C(=O)N[C@@H](CN[C@H]2CC[C@@H](N)CC2)Cc2ccc(C#N)cc2)cc1-c1ccc(CN[C@H](C)c2ccc(C)cc2)o1 | enzyme activity | inhibitor |  | 1 µM | remaining activity | 99%
Cn1c2c(c3ccc(Cl)c(Cl)c31)C(C#N)C(C)(C)NC2=O (stereo not shown) | thermal stability |  | DSF | 10 µM | ΔTm | 1.4 °C
COc1cc(-c2cn(C3CCc4c(F)cccc4N(CC(F)(F)F)C3=O)nn2)ccc1-n1cnc(C)c1 (stereo not shown) | cell-free assay |  | competition with immobilised ligand | 1 µM | remaining binding | 100%
Cc1sc(C(=O)NC2COC2)cc1-n1cc(NC(=O)Nc2c(F)cccc2Cl)cn1 | enzyme activity | inhibitor |  | 10 µM | remaining activity | 84.5%
N#CC1c2c([nH]c3c(Cl)c(Cl)ccc23)C(=O)NC12CCCCC2 (racemic) | thermal stability |  | DSF | 10 µM | ΔTm | 0.7 °C
Cc1ccc(C(=O)Nc2ccc(CN3CCN(C)CC3)c(C(F)(F)F)c2)cc1C#Cc1cnc2cccnn12 | cell-free assay |  |  | 23.5 nM | remaining signal | 98%
O=C(NCCCC1CCCCC1)c1ccc(CNC(=O)c2cnn(-c3ccccc3)c2C(F)(F)F)cc1 | cell-free assay |  | competition with immobilised ligand | 0.1 µM | remaining binding | 100%
Nc1ncnc2occ(-c3ccc(NC(=O)Nc4cc(C(F)(F)F)ccc4F)cc3)c12 | cell-free assay |  |  | 20 µM | remaining signal | 60%
Cn1c2c(c3ccc(Cl)c(Cl)c31)C(C#N)C1(CCNCC1)NC2=O (racemic) | thermal stability |  | DSF | 10 µM | ΔTm | 0.3 °C
O=C(Nc1ccc(Oc2ccc(F)cc2)cc1)N1CCc2ncccc2[C@H]1c1ccc(F)cc1 | cell-free assay |  | competition with immobilised ligand | 1 µM | remaining binding | 96%
